PfM18AAP inh-1 = blocks P. falciparum M18 aspartyl aminopeptidase | recombinant PfM18AAP, H-Glu-NHMec fluorogenic cleavage | inhibition, % at 7.35 µM | 290,000 compounds, 1.2% hits;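 active = inhibition above the campaign mean inhibition over all tested compounds plus 3 SD, cut at about 28% in these data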
Wee1 degr inh = blocks degradation of human Wee1 kinase; P30291; HeLa Luc-Wee1K328M stability, luciferase luminescence; 100% = proteasome inhibitor MG132 effect; reporter increase, % at 5 µM; 220,000 compounds, 1.2% hits; AID 1321;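 active = activation above the mean of all tested compounds plus 3 SD, set per screening run, cut at about 8.8% in these data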;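 note: cells exposed to compound for 20 h before luminescence read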
Target sequence (P30291 whole entry K328M): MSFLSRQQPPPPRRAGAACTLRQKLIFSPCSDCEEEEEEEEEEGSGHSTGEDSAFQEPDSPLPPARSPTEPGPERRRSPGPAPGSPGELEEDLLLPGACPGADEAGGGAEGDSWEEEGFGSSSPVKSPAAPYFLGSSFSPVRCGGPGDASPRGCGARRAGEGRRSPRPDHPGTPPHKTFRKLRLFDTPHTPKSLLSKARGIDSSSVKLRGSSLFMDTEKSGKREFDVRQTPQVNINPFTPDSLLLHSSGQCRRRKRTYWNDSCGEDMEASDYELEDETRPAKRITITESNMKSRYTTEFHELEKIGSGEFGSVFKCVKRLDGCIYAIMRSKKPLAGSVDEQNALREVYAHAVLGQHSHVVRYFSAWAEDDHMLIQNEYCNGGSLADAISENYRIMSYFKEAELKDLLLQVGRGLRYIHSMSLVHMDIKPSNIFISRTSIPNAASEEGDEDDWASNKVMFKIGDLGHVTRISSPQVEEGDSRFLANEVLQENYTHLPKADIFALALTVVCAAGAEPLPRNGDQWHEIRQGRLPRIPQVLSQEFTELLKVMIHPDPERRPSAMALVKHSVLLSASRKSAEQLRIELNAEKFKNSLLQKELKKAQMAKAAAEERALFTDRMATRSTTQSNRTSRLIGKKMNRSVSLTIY
p97 ATPase inh = inhibitors of human p97 ATPase. P55072. AID 1481. inhibition, % at 8 µM. recombinant p97 ATPase, Kinase-Glo ATP luminescence, 3 h. 220,000 compounds, 0.42% hits; in the data active = inhibition above about 15%
RBBP9 inhibitor = human RBBP9 hydrolase inhibition; AID 1515; recombinant RBBP9, FP-Rh probe fluorescence polarization; inhibition, % at 7.94 µM; 220,000 compounds, 0.2% hits; O75884;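 active = inhibition above the campaign mean of all tested compounds plus 3 SD, cut at about 14% in these data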
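system = RBBP9 protein | input = RBBP9 at 2.5 µM in dispensed solution, before mixing | measured by = fluorescence polarization (mP), excitation 525 nm, emission 598 nm | incubation = enzyme-compound preincubation 30 min, then probe labeling 45 min, 25 °C | buffer or medium = Tris-NaCl-Pluronic buffer, pH 8.0 | compound = single dose 7.94 µM | also added = FP-Rh probe, 375 nM dispensing solution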
TNF necrop inh = blocks TNF-alpha induced death of Jurkat FADD-/- cells | Jurkat FADD-/- TNF necroptosis rescue, ATP luminescence, 24 h; 0 = TNF only, 100 = no-TNF cells | activation (protection from cell death), % at 10 µM | 220,000 compounds, 0.068% hits | AID 463075;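 active = activation, meaning protection from cell death, of at least 50% relative to plate controls; inactive = activation below 50%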;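 note: necroptosis triggered by 40 ng/mL TNF-alpha added together with compound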
L929 necroptosis = L929 zVAD cell death inhibition | L929 zVAD necroptosis rescue, ATP luminescence, 24 h; with zVAD 60 µM | viability rescue, % at 10 µM | 220,000 compounds, 0.38% hits;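 active = activation, scaled between plate controls, above about 75%, limit read from the data; inactive = activation under that limit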
PfM18AAP inh-2 = confirmation of Plasmodium falciparum M18 aspartyl aminopeptidase inhibitors; shares compounds with PfM18AAP inh-1; recombinant PfM18AAP, H-Glu-NHMec fluorogenic cleavage; inhibition, % at 7.35 µM; 2,400 compounds, 28% hits;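 active = mean inhibition over replicate wells above the hit cutoff set for the earlier primary screen, cut at about 29% in these data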
CTSL1 counter = counter-screen for PFM18AAP inhibitors: confirmation of human cathepsin L inhibitors | shares compounds with PfM18AAP inh-1 | purified cathepsin L1, Z-Leu-Arg-MCA fluorescence | inhibition, % at 5.96 µM | 2,400 tested, under 10 active;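 active = average inhibition across replicates above the hit cutoff set in the earlier primary screen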
Hits are given with their value; . = inactive; / = no result shown. This is a sample that favours compounds with a hit; in the whole collection about 2.7% have one here.

SMILES	PfM18AAP inh-1	Wee1 degr inh	p97 ATPase inh	RBBP9 inhibitor	TNF necrop inh	L929 necroptosis	PfM18AAP inh-2	CTSL1 counter
COc1cc([N+](=O)[O-])ccc1NC(=S)Nn1cnnc1	84	/	/	/	/	/	71	.
COc1ccc(NC(=O)CCSCCc2ccccn2)cc1OC	.	.	.	.	.	.	/	/
Cc1cccc(C(=O)NC(=S)Nc2ccccc2C(=O)O)c1	.	.	.	.	.	.	/	/
Cc1cccc(/C=C/C(=O)c2cc(Br)ccc(=O)c2O)c1	49	.	.	.	.	.	.	.
CC[n+]1c(/C=C(\C)Nc2ccccc2)sc2ccccc21	.	.	.	.	.	.	/	/
CCCSCCCNC(=O)c1ccc(NC(=O)C2=CSCCO2)cc1	.	/	/	/	/	/	/	/
CN(C)c1oc(/C=C/c2cccs2)nc1S(=O)(=O)c1ccccc1	.	/	/	/	/	/	/	/
Cc1nc(NC(=O)c2ccc(F)cc2)sc1C(=O)Nc1ccc2c(c1)CCC2	.	.	.	.	.	.	/	/
Cc1ccc(S(=O)(=O)Nc2ccc(C(=O)N3CCCC3)cc2)c(C)c1NS(C)(=O)=O	.	/	/	/	/	/	/	/
CC[n+]1c(/C=C(\C)SC)sc2ccccc21	44.1	.	.	.	.	.	.	.
C=CCn1c(SCC(=O)Nc2ccccc2C)nnc1-c1ccncc1	.	.	.	.	.	.	/	/
Cc1cccc(-n2c(=O)c3ccccc3n3c(=S)[nH]nc23)c1C	40	/	/	/	/	/	.	.
Cc1cccc(Nc2c(F)c(F)c(F)c(F)c2C(=O)O)c1	.	.	.	.	.	.	/	/
O=C(CN1CCN(c2ccc(O)cc2)CC1)Nc1cc(S(=O)(=O)N2CCCC2)ccc1Cl	36	.	.	.	.	.	.	.
Nc1cc(=O)[nH]c(SCC(=O)Nc2cccc(Cl)c2Cl)n1	.	.	.	.	.	.	/	/
CC[n+]1c(/C=C(/C)SC)sc2ccccc21	48.9	.	.	.	.	.	.	.
Cc1ccc(-c2nc3c(c(=O)c4ccccc4n3C)c(=O)n2-c2ccccc2)cc1	.	.	.	.	.	.	/	/
CC1CCN(C(=O)CSc2nnc(CNC(=O)c3ccc(S(=O)(=O)N(C)C)cc3)o2)CC1	.	/	/	/	/	/	/	/
O=C1OC(/C(=C\Nc2ccccc2)[N+](=O)[O-])c2ccccc21 (centres undefined)	46.7	.	.	.	.	.	.	.
NC(=S)N/N=C1/CCSc2ccc3ccccc3c21	.	.	.	.	.	.	/	/
FC(F)(F)c1ccccc1NC(=S)Nn1cnnc1	75	/	/	/	/	/	56	.
Oc1c(C(c2ccccc2)N2CCCCC2)sc2ncnn12 (centres undefined)	57	.	.	.	.	.	.	.
O=S(=O)(c1ccc(N2CCOCC2)c(Cl)c1)N1CCOCC1	.	/	/	/	/	/	/	/
CC(/C=N/n1c(-c2ccco2)n[nH]c1=S)=C\c1ccco1	31.9	.	.	.	.	.	.	.
Cc1c(C)n(Cc2ccccc2)c2ncnc(NN)c12	34	/	/	/	/	/	.	.
SMILES	PfM18AAP inh-1	Wee1 degr inh	p97 ATPase inh	RBBP9 inhibitor	TNF necrop inh	L929 necroptosis	PfM18AAP inh-2	CTSL1 counter
CCOc1ccccc1C(=O)N/N=C/c1coc2ccc(Cl)cc2c1=O	33	/	/	/	/	/	.	.
O=S1(=O)N=C(Nc2nncs2)c2ccccc21	41	.	.	.	.	.	51	.
N#Cc1c(-c2ccccc2)[nH]c(=S)[nH]c1=O	34	.	.	.	.	.	.	.
CC1(C)Cc2c(c(N3CCOCC3)nc3sc(C(=O)Nc4ccccc4)c(N)c23)CO1	37	/	/	/	/	/	.	.
O=C(COC(=O)COc1ccc2ccccc2c1)NCC(F)(F)F	.	.	.	.	.	.	/	/
O=C(CN1CCc2cc3c(cc2C1)OCCCO3)Nc1cccc([N+](=O)[O-])c1	35	/	/	/	/	/	.	.
CCC(C)(C(=O)NC1CCCCC1)N(CC1CCCO1)C(=O)CNC(=O)c1ccccc1 (centres undefined)	35.1	.	.	.	.	.	.	.
CC(C)c1ccc(NC(=O)C2CSC3(C)CCC(=O)N23)cc1 (centres undefined)	.	/	/	/	/	/	/	/
CC(Sc1nnc(-c2ccncc2)n1C)C(=O)Nc1nccs1 (centres undefined)	.	/	/	/	/	/	/	/
CCOC(=O)C1=C(c2ccccc2)Nc2ncnn2C1c1ccc(C(=O)O)cc1 (centres undefined)	.	.	.	.	.	.	/	/
Cc1nc2ccc(NC(=O)c3nn(CC(C)C)c(=O)c4ccccc34)cc2s1	.	.	.	.	.	.	/	/
C=CCn1c(Cc2ccccc2)n[nH]c1=S	34	.	.	.	.	.	.	.
O=C(Cn1cc(C(F)(F)F)cc(Cl)c1=O)NCc1ccc(F)cc1	.	/	/	/	/	/	/	/
COc1ccc(OC)c(Nc2nc(=O)c3cccnc3s2)c1	54	.	.	.	.	.	.	.
CCC(CO)NC(=O)c1ccccc1C(F)(F)F (centres undefined)	.	.	.	.	.	.	/	/
COCCNCC(=O)Nc1nc(C)cs1	.	.	.	.	.	.	/	/
S=c1[nH]c(-c2ccccc2)cn1/N=C/c1cccnc1	62.0	.	.	.	.	.	56.6	.
O=C(O)c1cccc(NC(=S)N/N=C/c2ccccn2)c1	.	.	.	.	.	.	/	/
CCOC(=O)c1cnc(SSc2ncc(C(=O)OCC)c(N)n2)nc1N	64	/	/	/	/	/	44	.
O=C(NC(=S)Nc1ccccn1)c1cccc([N+](=O)[O-])c1	.	.	.	.	.	.	/	/
N#CC[C@H](Cc1ccccc1)N1CCN(CCc2ccccc2)CCC1=O	33	/	/	/	/	/	.	.
CN1CCc2c(sc3c2C(=O)NC(c2ccco2)N3)C1 (centres undefined)	.	.	.	.	.	.	/	/
CC[n+]1c(/C=C/C=C/N(C(C)=O)c2ccccc2)sc2cc(OC)ccc21	43	.	.	.	.	.	.	.
CC(C)COC(=O)N1C[C@H](O)C[C@H]1C(=O)Nc1ccc(Cl)cc1	.	/	/	/	/	/	/	/
CC1=CC(C)(C)N(C(=O)CSc2ncn[nH]2)c2ccc(C)cc21	56	.	.	.	.	.	.	.
SMILES	PfM18AAP inh-1	Wee1 degr inh	p97 ATPase inh	RBBP9 inhibitor	TNF necrop inh	L929 necroptosis	PfM18AAP inh-2	CTSL1 counter
Cc1cccc(C2NC(=O)c3c(sc(C)c3C)N2)c1O (centres undefined)	52	.	.	.	.	.	.	.
O=c1[nH]c(CSc2ncnc3sc(-c4ccccc4)cc23)nc2ccccc12	.	.	.	.	.	.	/	/
O=C(/C=C/c1ccccc1F)c1cccc([N+](=O)[O-])c1	34	.	.	.	.	.	.	.
COc1ccc(C(=O)C2CCCN(Cc3cccn3-c3ccc(Cl)cn3)C2)c(OC)c1 (centres undefined)	.	.	.	.	.	.	/	/
Fc1ccccc1/C=N/n1cc(-c2ccccc2)[nH]c1=S	45.6	.	.	.	.	.	40.8	.
Cc1nn(C)cc1-c1n[nH]c(=S)n1-c1ccc(F)cc1	35	.	.	.	.	.	.	.

Screening results deposited in PubChem by several laboratories.
